From ChEMBL document CHEMBL1275259, “In vitro antituberculosis activities of ACH-702, a novel isothiazoloquinolone, against quinolone-susceptible and quinolone-resistant isolates” (Antimicrob Agents Chemother, 2010) come the findings set out here.

Usually MIC stands for the lowest concentration that inhibits growth of the organism. High values mean a less susceptible organism, low ones a more susceptible organism. By IC50 is commonly meant the concentration that gives 50% inhibition. Higher therefore signals lower potency.

Experiment [1] concerns Mycobacterium tuberculosis. The experiment in a line: Antimicrobial activity against pansusceptible Mycobacterium tuberculosis isolate 14. It is filed as functional. The procedure, abridged: (§1)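 Broth microdilution MIC in modified 7H10 broth (pH 6.6). Drugs dissolved in DMSO at 1 mg/ml, then serially diluted. Isolates grown 5 to 10 days at 37°C on a rotary shaker, diluted to 100 Klett units and frozen. Final inoculum about 6 × 10^4 CFU/ml (range 1.2 × 10^4 to 2.6 × 10^5). Duplicate wells, sealed, read after about 21 days at 37°C in ambient air.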

Experiment [2] concerns Mycobacterium tuberculosis. The experiment in a line: Antimicrobial activity against Mycobacterium tuberculosis isolate 13 isolated from Beijing. The experiment is classed as functional. The procedure, abridged: as §1
Experiment [3] concerns Mycobacterium tuberculosis. Description: Antimicrobial activity against pansusceptible Mycobacterium tuberculosis isolate 6. The experiment is classed as functional. The procedure, abridged: as §1
Experiment [4] concerns Mycobacterium tuberculosis. Description: Antimicrobial activity against pansusceptible Mycobacterium tuberculosis isolate 7. It is filed as functional. In a few lines:
as §1

The target in experiment [5] is DNA gyrase subunit A (Mycobacterium tuberculosis, UniProt P9WG47). The experiment in a line: Inhibition of DNA supercoiling activity of wild type Mycobacterium tuberculosis DNA gyrase A. The procedure, abridged:
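Gyrase reconstituted from wild-type GyrA plus wild-type GyrB at a 2:3 molar ratio. Supercoiling assay follows ATP-dependent conversion of relaxed pBR322 DNA to the supercoiled form. Supercoiled product quantified by ethidium bromide fluorescence after agarose gel electrophoresis.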

For experiment [6], the system named is Mycobacterium tuberculosis. The experiment in a line: Antimicrobial activity against pansusceptible Mycobacterium tuberculosis isolate 5. It is filed as functional. In a few lines: as §1
The subject of experiment [7] is Mycobacterium tuberculosis. Description: Antimicrobial activity against pansusceptible Mycobacterium tuberculosis isolate 4. The experiment is classed as functional. The procedure, abridged:
as §1

The test system of experiment [8] is Mycobacterium tuberculosis. Description: Antimicrobial activity against pansusceptible Mycobacterium tuberculosis isolate 2. The experiment is classed as functional. The procedure, abridged: as §1
The subject of experiment [9] is Mycobacterium tuberculosis. Description: Antimicrobial activity against pansusceptible Mycobacterium tuberculosis isolate 3. It is filed as functional. In a few lines: as §1
For experiment [10], the system named is Mycobacterium tuberculosis. The experiment in a line: Antimicrobial activity against pansusceptible Mycobacterium tuberculosis isolate 1. It is filed as functional. In a few lines: as §1

Values after ≈ are worked out from the molar mass of the structure shown. A value given as a limit tells only on which side of the number the result lay.

Sequence of DNA gyrase subunit A (P9WG47 whole entry): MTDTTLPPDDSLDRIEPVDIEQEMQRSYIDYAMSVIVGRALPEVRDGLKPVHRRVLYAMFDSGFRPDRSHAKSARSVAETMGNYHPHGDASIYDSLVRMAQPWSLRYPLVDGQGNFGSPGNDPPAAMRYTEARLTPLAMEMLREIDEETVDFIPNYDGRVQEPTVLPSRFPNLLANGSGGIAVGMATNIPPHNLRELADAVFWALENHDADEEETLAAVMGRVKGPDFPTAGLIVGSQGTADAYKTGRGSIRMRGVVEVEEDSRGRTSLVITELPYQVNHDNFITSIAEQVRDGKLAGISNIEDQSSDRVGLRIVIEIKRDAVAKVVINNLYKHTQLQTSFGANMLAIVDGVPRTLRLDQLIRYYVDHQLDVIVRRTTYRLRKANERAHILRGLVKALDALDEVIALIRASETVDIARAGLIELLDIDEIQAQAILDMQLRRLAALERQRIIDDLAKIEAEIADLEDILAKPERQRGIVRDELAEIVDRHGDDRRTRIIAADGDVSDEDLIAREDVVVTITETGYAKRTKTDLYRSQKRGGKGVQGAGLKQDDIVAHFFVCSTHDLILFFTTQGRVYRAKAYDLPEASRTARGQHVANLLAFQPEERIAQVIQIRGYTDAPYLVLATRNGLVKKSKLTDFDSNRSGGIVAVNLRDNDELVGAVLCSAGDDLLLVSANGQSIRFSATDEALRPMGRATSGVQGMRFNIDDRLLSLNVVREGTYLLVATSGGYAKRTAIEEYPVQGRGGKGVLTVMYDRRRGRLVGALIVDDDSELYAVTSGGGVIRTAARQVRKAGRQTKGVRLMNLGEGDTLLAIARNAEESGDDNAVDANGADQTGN

Take `COc1c(N2CC[C@@H](C(C)(C)N)C2)c(F)cc2c(=O)c3c(=O)[nH]sc3n(C3CC3)c12`: the MIC in experiment [1] was 0.06 µg/mL (≈ 0.139 µM); in experiment [2], 0.06 µg/mL (≈ 0.139 µM); in experiment [3] it was 0.03 µg/mL (≈ 0.0694 µM); in experiment [4], 0.06 µg/mL (≈ 0.139 µM); in experiment [6], 0.06 µg/mL (≈ 0.139 µM); in experiment [7] it was 0.06 µg/mL (≈ 0.139 µM). Besides, the MIC stood at 0.03 µg/mL (≈ 0.0694 µM) in [8], 0.06 µg/mL (≈ 0.139 µM) in experiment [9] and 0.06 µg/mL (≈ 0.139 µM) in experiment [10]. Further, in experiment [5], the 50% inhibitory concentration (IC50) is 2.9 µM.
Consider `COc1c(N2C[C@@H]3CCCN[C@@H]3C2)c(F)cc2c(=O)c(C(=O)O)cn(C3CC3)c12` [MOXIFLOXACIN], for which the minimal inhibitory concentration (MIC) in [1] was determined as 0.03 µg/mL (≈ 0.0747 µM); in experiment [2], 0.03 µg/mL (≈ 0.0747 µM); in [3] it was 0.03 µg/mL (≈ 0.0747 µM); in experiment [4], 0.06 µg/mL (≈ 0.149 µM); in experiment [6], 0.06 µg/mL (≈ 0.149 µM); in experiment [7], 0.06 µg/mL (≈ 0.149 µM). The minimum inhibitory concentration (MIC) in [8], in [9] and in [10] was 0.03 µg/mL (≈ 0.0747 µM) throughout.
For `CO[C@H]1/C=C/O[C@@]2(C)Oc3c(C)c(O)c4c(O)c(c(/C=N/N5CCN(C)CC5)c(O)c4c3C2=O)NC(=O)/C(C)=C\C=C\[C@H](C)[C@H](O)[C@@H](C)[C@@H](O)[C@@H](C)[C@H](OC(C)=O)[C@@H]1C` [RIFAMPIN], the minimal inhibitory concentration (MIC) in [1] stood at 0.002 µg/mL (≈ 0.00243 µM); in experiment [2], 0.002 µg/mL (≈ 0.00243 µM); in experiment [3] it was 0.008 µg/mL (≈ 0.00972 µM); in [4], 0.004 µg/mL (≈ 0.00486 µM); in [6], 0.015 µg/mL (≈ 0.0182 µM); in experiment [7], 0.008 µg/mL (≈ 0.00972 µM). Besides, the figures for the minimal inhibitory concentration (MIC) in experiment [8], in experiment [9] and in experiment [10] were at most 0.001 µg/mL, 0.004 µg/mL (≈ 0.00486 µM) and 0.004 µg/mL (≈ 0.00486 µM), respectively.
In the case of `NNC(=O)c1ccncc1` [ISONIAZID], the minimum inhibitory concentration (MIC) was 0.06 µg/mL (≈ 0.438 µM) in experiment [1]; 0.125 µg/mL (≈ 0.911 µM) in experiment [2]; 0.06 µg/mL (≈ 0.438 µM) in experiment [3]; 0.06 µg/mL (≈ 0.438 µM) in [4]; 0.125 µg/mL (≈ 0.911 µM) in experiment [6]; 0.06 µg/mL (≈ 0.438 µM) in experiment [7]. Further, the MIC in [8] was determined as 0.06 µg/mL (≈ 0.438 µM); in experiment [9], 0.06 µg/mL (≈ 0.438 µM); in experiment [10], 0.03 µg/mL (≈ 0.219 µM).
`COc1c(N2CCNC(C)C2)c(F)cc2c(=O)c(C(=O)O)cn(C3CC3)c12` (centres undefined) [GATIFLOXACIN] came in with an IC50 in experiment [5] of 9.4 µM.
In experiment [5], `C[C@H]1COc2c(N3CCN(C)CC3)c(F)cc3c(=O)c(C(=O)O)cn1c23` [LEVOFLOXACIN] returned a concentration for half-maximal inhibition (IC50) of 52 µM.
